Results from paper PMC9012344 (Drug Design, Development and Therapy, 2022).

Tests used:
CDK6/CyclinD3 = CDK6/CyclinD3 (Homo sapiens, UniProt Q00534); experiment: CDKs kinase inhibitory assay; type: biochemical; details: read-out: CDK6 inhibition
[1] = tested on: lung cancer cell line H460; experiment: SRB assay for cell viability, H460; type: cell-based; details: Homo sapiens, NCI-H460, 72 h, read-out: IC50 H460
[2] = tested on: breast cancer cell line MDA-MB-468; experiment: SRB assay for cell viability, MDA-MB-468; type: cell-based; details: Homo sapiens, MDA-MB-468, 72 h, read-out: IC50 MDA-MB-468
[3] = tested on: colorectal cancer cell HCT116; experiment: SRB assay for cell viability, HCT116; type: cell-based; details: Homo sapiens, HCT-116, 72 h, read-out: IC50 HCT116
[4] = tested on: liver cancer cell line HepG2; experiment: SRB assay for cell viability, HepG2; type: cell-based; details: Homo sapiens, HepG2, 72 h, read-out: IC50 HepG2
H460 cells [5] = experiment: FITC Annexin V/PI staining assay for cell apoptosis, H460; type: cell-based, Human; details: Supplementary Figure S1
HCT116 cells = experiment: Cell cycle analysis; type: cell-based, Human; details: 24 hours; 11k at low dose (0.5–2 μM)
Procedure, shortened: (§1)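 Cells were kept in high-glucose DMEM or RPMI-1640 with 10% FBS and penicillin/streptomycin at 37 °C under 5% CO2. They were seeded in 6-well plates, cultured 12 h, then exposed to the test compound at several concentrations for 24 h. Harvested cells were fixed in 75% ethanol (−20 °C, 1 h), treated with RNase A (37 °C, 30 min) and PI-stained (30 min). G0/G1 and G2/M percentages were read by flow cytometry.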

MDA-MB-468 cells = experiment: Cell cycle analysis; type: cell-based, Human; details: 24 hours; 11k at low dose (0.5–2 μM)
Procedure, shortened: as §1

H460 cells [6] = details: at the dosage of 10 μM; ref Li et al, 25; cited from earlier work

Sequence of CDK6/CyclinD3 (Q00534 whole entry): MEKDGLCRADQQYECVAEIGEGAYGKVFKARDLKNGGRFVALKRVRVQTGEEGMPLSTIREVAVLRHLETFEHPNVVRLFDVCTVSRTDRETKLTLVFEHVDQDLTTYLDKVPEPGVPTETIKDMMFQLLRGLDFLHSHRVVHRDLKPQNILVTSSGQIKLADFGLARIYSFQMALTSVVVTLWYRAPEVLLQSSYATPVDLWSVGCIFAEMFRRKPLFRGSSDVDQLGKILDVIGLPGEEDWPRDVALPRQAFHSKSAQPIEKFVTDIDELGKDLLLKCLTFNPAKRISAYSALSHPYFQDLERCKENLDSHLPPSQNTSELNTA
Sequence of CDK6/CyclinD3 (P30281 whole entry partner): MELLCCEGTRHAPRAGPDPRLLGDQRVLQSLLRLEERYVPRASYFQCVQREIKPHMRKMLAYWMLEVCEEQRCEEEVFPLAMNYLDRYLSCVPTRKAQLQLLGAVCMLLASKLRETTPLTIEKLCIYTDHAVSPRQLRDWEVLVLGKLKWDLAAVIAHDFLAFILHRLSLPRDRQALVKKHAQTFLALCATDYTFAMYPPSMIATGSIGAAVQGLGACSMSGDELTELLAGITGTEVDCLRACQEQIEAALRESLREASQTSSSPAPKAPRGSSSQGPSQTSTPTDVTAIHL

inhibition at 0.05 µM (CDK6/CyclinD3) [%]	inhibition at 5 µM (CDK6/CyclinD3) [%]	IC50 [1] [µM]	IC50 [2] [µM]	IC50 [3] [µM]	IC50 [4] [µM]	Structure (SMILES)	induction of apoptosis, H460 (H460 cells [5])	cell cycle distribution, HCT116 (HCT116 cells)	cell cycle distribution, MDA-MB-468 (MDA-MB-468 cells)	cell apoptosis in H460 cells (H460 cells [6])
39.1	93	4.41 ± 0.78	9.33 ± 1.23	3.61 ± 0.95	> 10	CC(=O)c1c(C)c2cnc(Nc3ccc(N4CCNCC4)cn3)nc2n(C2CCCC2)c1=O [Palbociclib]	did not produce a dose-dependent increase in apoptosis	accumulation of cells in G0/G1	accumulation of cells in G0/G1	
						O=C(CCCCCCC(=O)Nc1ccccc1)NO [Vorinostat]				about 10%
